The target in experiment [1] is T1, Ornithine decarboxylase (Mus musculus) (UniProt P00860).
T1 sequence (whole entry): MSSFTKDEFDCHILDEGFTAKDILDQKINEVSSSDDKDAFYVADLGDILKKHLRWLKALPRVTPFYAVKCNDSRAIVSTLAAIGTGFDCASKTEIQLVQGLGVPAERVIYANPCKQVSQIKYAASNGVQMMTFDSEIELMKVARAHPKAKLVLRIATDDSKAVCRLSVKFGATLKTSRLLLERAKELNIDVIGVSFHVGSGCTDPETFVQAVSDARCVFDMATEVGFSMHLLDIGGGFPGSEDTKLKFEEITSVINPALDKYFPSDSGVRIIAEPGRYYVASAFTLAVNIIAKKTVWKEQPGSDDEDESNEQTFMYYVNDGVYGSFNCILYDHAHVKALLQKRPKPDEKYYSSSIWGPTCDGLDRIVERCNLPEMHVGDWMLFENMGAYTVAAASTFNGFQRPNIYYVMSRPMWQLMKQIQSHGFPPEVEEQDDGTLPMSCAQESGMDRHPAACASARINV
As to the kind of experiment: Compound was evaluated for the stimulation of Ornithine decarboxylase (ODC) activity in murine macrophagelike cell line RAW264 as a parameter for macrophage stimulation, and the pyrogenicity test in rabbits at a concentration of 0.02 ug/ml. Put shortly:
(§1)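 RAW-264 cells at 5.5 × 10^5 cells/mL in serum-free DMEM-H21 with 15 mM HEPES and 1 mM pyruvate, held overnight at 37 °C/5% CO2. Murine γ-IFN (2000 units/mL) and test material in pyrogen-free water then added for 4 h. Cells were lysed by sonication, and ODC in the supernatant was assayed with [3H]-L-ornithine plus 1 mM L-ornithine stock, 60 min at 37 °C. LPS 5 ng/mL served as internal standard.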

For experiment [2], the target named is T1, Ornithine decarboxylase (Mus musculus). As to the kind of experiment: Compound was evaluated for the stimulation of Ornithine decarboxylase (ODC) activity in murine macrophagelike cell line RAW264 as a parameter for macrophage stimulation, and the pyrogenicity test in rabbits at a concentration of 0.1 ug/ml. Put shortly:
as §1

The target is the same in experiment [3]. In words: Compound was evaluated for the stimulation of Ornithine decarboxylase (ODC) activity in murine macrophagelike cell line RAW264 as a parameter for macrophage stimulation, and the pyrogenicity test in rabbits at a concentration of 0.5 ug/ml. The gist of the method:
as §1

The target is the same in experiment [4]. As to the kind of experiment: Compound was evaluated for the stimulation of Ornithine decarboxylase (ODC) activity in murine macrophagelike cell line RAW264 as a parameter for macrophage stimulation, and the pyrogenicity test in rabbits at a concentration of 10 ug/ml. The gist of the method: as §1
Experiment [5] shares this target. As to the kind of experiment: Compound was evaluated for the stimulation of Ornithine decarboxylase (ODC) activity in murine macrophagelike cell line RAW264 as a parameter for macrophage stimulation, and the pyrogenicity test in rabbits at a concentration of 2 ug/ml. Put shortly:
as §1

The subject of experiment [6] is Oryctolagus cuniculus. As to the kind of experiment: Increase in temperature of three rabbits treatment with the compound at a dose of 1 ug/kg. Format: functional.
The test system of experiment [7] is Oryctolagus cuniculus. In words: Increase in temperature of three rabbits treatment with the compound at a dose of 50 ug/kg. Format: functional.
Experiment [8] is described as follows: Endotoxic activity determined by limulus amoebocyte lysate (LAL) assay.

For the compound `CCCCCCCCCCCC(O)CC(=O)N[C@@H]1C(OCC2OC(P(=O)(O)O)[C@@H](NC(=O)CC(O)CCCCCCCCCCC)C(OC(=O)CC(O)CCCCCCCCCCC)[C@@H]2O)OC(CO)[C@@H](O)C1OC(=O)CC(O)CCCCCCCCCCC` (stereo partly specified) [PHOSPHONATE ANALOGUE OF LIPID A], the Stimulation in experiment [1] is 5%; in experiment [2] it was 20%; in experiment [3], 70%; in experiment [4], 84%; in experiment [5] it was 75%. Besides, the increase in temperature in experiment [6] was 2.1; in experiment [7] it was 6.6. For the same compound, the EU in experiment [8] turned out to be 30000 g⁻¹.
For the compound `CCCCCCCCCCCC(O)CC(=O)N[C@@H]1C(OCC2OC(OP(=O)(O)O)[C@@H](NC(=O)CC(O)CCCCCCCCCCC)C(OC(=O)CC(O)CCCCCCCCCCC)[C@@H]2O)OC(CO)[C@@H](O)C1OC(=O)CC(O)CCCCCCCCCCC` (stereo partly specified), the Stimulation in experiment [1] was found to be 2%; in experiment [2], 30%; in experiment [3], 60%; in experiment [4], 97%; in experiment [5] it was 98%. Further, the increase in temperature in experiment [6] came out at 2.1; in experiment [7] it was 5.95. Besides, in experiment [8], the EU was 80000 g⁻¹.

Source of the values: ChEMBL document CHEMBL1126064, “Enzymatic synthesis and comparative biological evaluation of a phosphonate analogue of the lipid A precursor” (1992).
